Data on 27 molecules can be found in ChEMBL document CHEMBL1124641, “Synthesis and antiinflammatory and analgesic activity of 5-aroyl-6-(methylthio)-1,2-dihydro-3H-pyrrolo[1,2-a]pyrrole-1-ca rboxyl ic acids and 1-methyl-4-(methylthio)-5-aroylpyrrole-2-acetic acids” (J Med Chem, 1989).

As a reminder, the ED50 is the midpoint of the dose-response relation.

Data set [1] has as its system Rattus norvegicus. As to the kind of experiment: Antiinflammatory activity assessed by inhibition of carrageenan-induced edema in rats […]. Format: functional.
The next data set has as its system Mus musculus. Briefly: Analgesic activity was assessed from the ability to inhibit phenylquinone-induced writhing in mouse […]. Format: functional. Summed up: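 Mouse phenylquinone-induced writhing screen. Potency is expressed relative to aspirin (aspirin = 1), with 95% confidence limits where given.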
Data set [2] is filed under the species Rattus norvegicus. Briefly: Chronic gastrointestinal erosive activity in rats. Format: functional. To be noted: read-out: MED. An outline of the steps: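 Chronic 7-day gastrointestinal erosion assay in rats with daily dosing. The read-out is the minimum effective dose for erosion (mg/kg per day), with 15 rats where stated.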
The nature of data set [3]: Therapeutic ratio of MED GI erosion to that of ED30 of rat paw. Format: ADME. Summed up:
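Ratio derived as the gastrointestinal erosion minimum effective dose divided by the ED30 from the carrageenan rat paw assay. The erosion dose (mg/kg per day) comes from a 7-day chronic dosing assay in rats.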

`CSc1cc2n(c1C(=O)c1ccc(Br)cc1)CCC2C(=O)O` (stereo unspecified) returned an ED30 in the data set on Rattus norvegicus [1] of 26 mg/kg. The ED50 in the data set on Mus musculus was below 9 mg/kg.

In the data set with Rattus norvegicus [1], `CSc1cc(CC(=O)O)n(C)c1C(=O)c1ccccc1` came in with an ED30 of 1 mg/kg. The same molecule gave a median effective dose (ED50) in the data set with Mus musculus above 11 mg/kg.

Take `CSc1cc2n(c1C(=O)c1ccc(OC(C)C)cc1)CCC2C(=O)O` (stereo unspecified): in the data set with Rattus norvegicus [1], the ED30 was below 1 mg/kg. This molecule had a 50% effective dose (ED50) with Mus musculus of 1 mg/kg.

With `CCc1ccc(C(=O)c2c(SC)cc3n2CCC3C(=O)O)cc1` (stereo unspecified), the ED30 in the data set on Rattus norvegicus [1] was determined as 16 mg/kg. Also, it took a dose of 70 mg/kg to reach the 50% effect level in the data set with Mus musculus (ED50).

On to `CCCCC1C(=O)N(c2ccccc2)N(c2ccccc2)C1=O` [PHENYLBUTAZONE], for which the ED30 in the data set on Rattus norvegicus [1] worked out at 15 mg/kg.

As to `CSc1cc(CC(=O)O)n(C)c1C(=O)c1ccc(C2CC2)cc1`, the ED30 in the data set with Rattus norvegicus [1] is 10 mg/kg. The molecule further registered an ED50 in the data set with Mus musculus of 30 mg/kg.

Turning to `CSc1cc(CC(=O)O)n(C)c1C(=O)c1ccc(C)cc1`, in the data set listed under Rattus norvegicus [2], the minimal effective dose was above 45 mg/kg. For the same molecule, in data set [3], the selectivity ratio is above 4.5.

As to `COc1ccc2cc([C@H](C)C(=O)O)ccc2c1` [NAPROXEN], the minimal effective dose in the data set filed under Rattus norvegicus [2] came to 30 mg/kg/day. Further, the selectivity ratio in data set [3] came to 22.

In the data set on Rattus norvegicus [1], `CCCc1ccc(C(=O)c2c(SC)cc3n2CCC3C(=O)O)cc1` (stereo unspecified) came in with an ED30 of 2.5 mg/kg. The same molecule yielded a median effective dose (ED50) in the data set on Mus musculus of 7 mg/kg.

Consider `CSc1cc2n(c1C(=O)c1ccc(Cl)cc1)CCC2C(=O)O` (stereo unspecified), for which the minimal effective dose in the data set listed under Rattus norvegicus [2] was 1.5 mg/kg. In addition, the selectivity ratio in data set [3] came to 3.5.

On to `O=C(c1ccccc1)c1ccc2n1CCC2C(=O)O` (stereo unspecified) [KETOROLAC], for which the minimal effective dose in the data set filed under Rattus norvegicus [2] worked out at 5 mg/kg. Also, the selectivity ratio in data set [3] was found to be 18.

In the data set on Rattus norvegicus [1], `CSc1cc(CC(=O)O)n(C)c1C(=O)c1ccc(F)cc1` yielded an ED30 of 0.5 mg/kg. In the data set on Mus musculus, the ED50 is 37 mg/kg.

Regarding `CCOc1ccc(C(=O)c2c(SC)cc(CC(=O)O)n2C)cc1`, in the data set with Rattus norvegicus [1], the ED30 turned out to be 3.6 mg/kg. Moreover, the ED50 in the data set with Mus musculus is 6 mg/kg.

Molecule `CCOc1ccc(C(=O)c2c(SC)cc3n2CCC3C(=O)O)cc1` (stereo unspecified) returned an ED30 in the data set with Rattus norvegicus [1] of 4 mg/kg. In the data set on Mus musculus, the 50% effective dose (ED50) was below 13 mg/kg.

In turn, `CC(=O)Oc1ccccc1C(=O)O` [ASPIRIN] returned an ED50 in the data set on Mus musculus of 70 mg/kg.

`CCCc1ccc(C(=O)c2c(SC)cc(CC(=O)O)n2C)cc1`: the ED30 with Rattus norvegicus [1] is 0.2 mg/kg. This molecule also yielded a 50% effective dose (ED50) in the data set with Mus musculus of 5 mg/kg.

Consider `CSc1cc2n(c1C(=O)c1ccc(C(F)(F)F)cc1)CCC2C(=O)O` (stereo unspecified), for which the ED30 in the data set on Rattus norvegicus [1] worked out at 15 mg/kg. In the data set with Mus musculus, this molecule had a 50% effective dose (ED50) of 50 mg/kg.

Molecule `COc1ccc(C(=O)c2c(SC)cc3n2CCC3C(=O)O)cc1` (stereo unspecified) yielded an ED30 in the data set with Rattus norvegicus [1] below 10 mg/kg. The ED50 with Mus musculus is 50 mg/kg.

Molecule `CSc1cc2n(c1C(=O)c1ccc(C3CC3)cc1)CCC2C(=O)O` (stereo unspecified) displayed an ED30 in the data set with Rattus norvegicus [1] of 13 mg/kg. Further, the ED50 in the data set on Mus musculus was determined as 25 mg/kg.

As for `CSc1cc2n(c1C(=O)c1ccc(F)cc1)CCC2C(=O)O` (stereo unspecified), in the data set with Rattus norvegicus [1], the ED30 was below 10 mg/kg. This molecule also came in with an ED50 in the data set on Mus musculus of 60 mg/kg.

In the case of `CSc1cc(CC(=O)O)n(C)c1C(=O)c1ccc(Cl)cc1`, the ED30 in the data set with Rattus norvegicus [1] worked out at 1.5 mg/kg. The same molecule returned an ED50 with Mus musculus of 56 mg/kg.

Turning to `CSc1cc2n(c1C(=O)c1ccc(C3CCCCC3)cc1)CCC2C(=O)O` (stereo unspecified), the ED30 in the data set on Rattus norvegicus [1] is below 1 mg/kg. The ED50 with Mus musculus is below 3 mg/kg.

`CSc1cc2n(c1C(=O)c1ccc(C)cc1)CCC2C(=O)O` (stereo unspecified): in the data set filed under Rattus norvegicus [2], the minimal effective dose amounted to 19 mg/kg. Besides, the selectivity ratio in data set [3] was 4.

`CSc1ccc(C(=O)c2c(SC)cc3n2CCC3C(=O)O)cc1` (stereo unspecified) returned an ED30 in the data set with Rattus norvegicus [1] of 10 mg/kg. In the data set on Mus musculus, this molecule registered an ED50 of 50 mg/kg.

`C=Cc1ccc(C(=O)c2c(SC)cc3n2CCC3C(=O)O)cc1` (stereo unspecified): the ED30 in the data set on Rattus norvegicus [1] was 16 mg/kg. It took a dose of 38 mg/kg to reach the 50% effect level with Mus musculus (ED50).

`CS(=O)(=O)c1cc2n(c1C(=O)c1ccc(Br)cc1)CCC2C(=O)O` (stereo unspecified): the ED30 with Rattus norvegicus [1] was below 1 mg/kg.

`Cc1cc(CC(=O)O)n(C)c1C(=O)c1ccc(Cl)cc1` [ZOMEPIRAC]: the minimal effective dose in the data set filed under Rattus norvegicus [2] turned out to be 10 mg/kg. Also, the selectivity ratio in data set [3] turned out to be 17.
